# Assay results of several laboratories.
# Protocols differ between the studies behind these lines.
# HTR6: 5-hydroxytryptamine receptor 6 (HTR6, Homo sapiens, UniProt P50406)
# PTAFR: Platelet-activating factor receptor (PTAFR, Homo sapiens, UniProt P25105)
# SIRT6: NAD-dependent protein deacylase sirtuin-6 (SIRT6, Homo sapiens, UniProt Q8N6T7)
# CCR2: C-C chemokine receptor type 2 (CCR2, Homo sapiens, UniProt P41597)
# SCN5A: Sodium channel protein type 5 subunit alpha (SCN5A, Homo sapiens, UniProt Q14524)
# Plasmepsin II: Plasmepsin II (Plasmodium falciparum, UniProt P46925)
# Adra1a: Alpha-1A adrenergic receptor (Adra1a, Rattus norvegicus, UniProt P43140)
Compound,target,assay,system,conditions,inhibition [%]
Nc1ccc(-c2ccncc2)cc1NC(=O)N1CCCC1,HTR6,"ligand displacement, radioligand",,10 µM,16
C/C(=C\C(=O)OCCCCCCCCC(=O)O)C[C@@H]1OC[C@H](C[C@@H]2O[C@H]2[C@@H](C)[C@H](C)O)[C@@H](O)[C@H]1O,"C-C chemokine receptor type 5 (CCR5, Homo sapiens, UniProt P51681)","calcium signal, antagonist",U87/CD4/CCR5,100 µM,96
O=C(c1ccc(F)cc1)N(Cc1ccccc1)C1CCCCC1,PTAFR,cell-free assay,,10 µM,6
CCCCCCCCCCCCNC(=S)NCCCC[C@H](NS(C)(=O)=O)C(=O)N[C@@H](C)C(=O)N[C@@H](CCCNC(=N)N)C(N)=O,SIRT6,"enzyme activity, inhibitor",,10 µM,30
CN(Cc1ccc(NC(=O)C2=Cc3cc(-c4ccc(OCCCCCO)cc4)ccc3CCC2)cc1)C1CCOCC1,CCR2,"ligand displacement, radioligand",,"1 µM, cell membranes",53
O=c1c2ccccc2c(Cc2ccc(Cl)cc2)nn1C1CCCNCC1 (stereo not shown),SCN5A,"ion current, inhibitor, patch clamp",CHO,10 µM,62
O=[N+]([O-])c1ccc(N2CCC(NCCC(O)c3csc4ccc(F)cc34)CC2)c(C(F)(F)F)c1 (stereo not shown),Plasmepsin II,"enzyme activity, inhibitor",,5 µM,0
CCN(CC)c1ccc(C2Nc3ccc(C(=O)c4ccccc4)cc3NC3=C2C(=O)CC(C)(C)C3)cc1 (stereo not shown),HTR6,"ligand displacement, radioligand",,10 µM,30
CN(C)C1CCN(CC#Cc2nn(C3CCCC3)c3nc(NCc4ccccc4)ncc23)C1 (stereo not shown),"Serine/threonine-protein kinase pim-1 (PIM1, Homo sapiens, UniProt P11309)","enzyme activity, inhibitor, FRET",,10 µM,2
O=C(Nc1ccc(S(=O)(=O)N2CCC(Cl)CC2)cc1)c1ccc([N+](=O)[O-])o1,Adra1a,"ligand displacement, radioligand",,10 µM,19
Ic1cccc2cnccc12,Adra1a,"ligand displacement, radioligand",,10 µM,9
O=[N+]([O-])c1ccc(N2CCC(NCCC(O)c3ccc(F)c4ccccc34)CC2)c(C(F)(F)F)c1 (stereo not shown),Plasmepsin II,"enzyme activity, inhibitor",,5 µM,9
NC(=O)c1ccc(C(=O)NOCc2ccc(-n3cccn3)cc2)cc1,SIRT6,"enzyme activity, inhibitor, fluorescence",,100 µM,91.8
CN(Cc1ccc(NC(=O)C2=Cc3cc(-c4ccc(OCCCO)cc4)ccc3CCC2)cc1)C1CCOCC1,CCR2,"ligand displacement, radioligand",,"1 µM, cell membranes",51
NC(=O)c1ccc(C(=O)NOCc2ccc(Sc3cccc(F)c3)c(C(F)(F)F)c2)cc1,SIRT6,"enzyme activity, inhibitor, fluorescence",,100 µM,97.6
CCN(Cc1ccccc1C(F)(F)F)C(=O)C1CCN(S(=O)(=O)c2ccc3[nH]ncc3c2)CC1,PTAFR,"ligand displacement, radioligand",,10 µM,7
O=C(NO)c1ccc(C(=O)NOCc2ccc(C(F)(F)F)cc2)cc1,SIRT6,"enzyme activity, inhibitor, fluorescence",,100 µM,93.3
Cc1ccc(CNC(=O)[C@H](CCc2ccccc2)NC(=O)[C@H](CCc2ccccc2)NC(=O)[C@H](CCc2ccccc2)NC(=O)c2cnc(C)cn2)cc1,"Cathepsin B (CTSB, Homo sapiens, UniProt P07858)","enzyme activity, inhibitor",,100 µM,-15
CC1=NN(c2ccccc2)CC1,"NADPH oxidase 4 (NOX4, Homo sapiens, UniProt Q9NPH5)","enzyme activity, inhibitor, fluorescence",,"100 µM, cell membranes",> 40
CN1CC(Oc2cnc(C#N)cc2-c2ccn3nc(NC(=O)C4CC4)cc3c2)C1,"[Pyruvate dehydrogenase (acetyl-transferring)] kinase isozyme 4, mitochondrial (PDK4, Homo sapiens, UniProt Q16654)","enzyme activity, inhibitor",,1 µM,2
OC(CCN1CCN(c2ccc(C(F)(F)F)cc2)CC1)c1csc2ccc(F)cc12 (stereo not shown),Plasmepsin II,"enzyme activity, inhibitor",,5 µM,0
COc1cccc(Sc2ccc(CONC(=O)c3ccc(C(N)=O)cc3)cc2C(F)(F)F)c1,SIRT6,"enzyme activity, inhibitor, fluorescence",,100 µM,100
CC/C(=N\NC(=O)NCc1cccc(O)c1)c1ccc(O)c(C)c1O,"ALK tyrosine kinase receptor (ALK, Homo sapiens, UniProt Q9UM73, L1196M)","enzyme activity, inhibitor",,0.1 µM,3
NC(=S)c1ccc(C(=O)NOCc2ccc(C(F)(F)F)cc2)cc1,SIRT6,"enzyme activity, inhibitor, fluorescence",,100 µM,89.2
O=C(NCCNC(=O)c1n[nH]c(=O)c2ccccc12)c1cccc(CN2C(=O)CNC2=O)c1,"Poly [ADP-ribose] polymerase 2 (PARP2, Homo sapiens, UniProt Q9UGN5)","enzyme activity, inhibitor",,0.5 µM,~50
NC(=O)c1ccc(C(=O)NOCc2ccc(Sc3cc(Cl)cc(Cl)c3)c(C(F)(F)F)c2)cc1,SIRT6,"enzyme activity, inhibitor, fluorescence",,100 µM,100
COc1cc2c3c(c1OCc1ccc(Br)cc1)-c1cc4c(cc1CC3N(C)CC2c1ccccc1)OCO4 (stereo not shown),"5-hydroxytryptamine receptor 7 (HTR7, Homo sapiens, UniProt P34969)","ligand displacement, radioligand",,10 µM,-22.6
Cc1cccc(CONC(=O)c2ccc(C(N)=O)cc2)c1,SIRT6,"enzyme activity, inhibitor, fluorescence",,100 µM,84
CCN(CC)CCNC(=O)C1CCN(c2ccc3nnc(-c4cccc(C)c4)n3n2)CC1,SCN5A,"ion current, inhibitor, patch clamp",CHO,10 µM,9.9
NC(=O)c1ccc(C(=O)NOCc2ccc3sc4ccccc4c3c2)cc1,SIRT6,"enzyme activity, inhibitor, fluorescence",,100 µM,96.2
N#Cc1cc(Cn2c(N3CCCC3)nc3ccccc32)ccc1F,HTR6,ligand displacement,,10 µM,6.5
